TNAP inh no acc: inhibitors of human TNAP without phosphate acceptor | purified TNAP, CDP-star luminescence, 30 min | 0.26% of 200,000 active | AID 1012 | inhibition, % at 20 µM;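 active = tissue-nonspecific alkaline phosphatase inhibition above about 50% at 20 µM in the single-dose screen, limit read from the data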
TNAP act hi DEA: activators of human TNAP at high phosphate acceptor concentration; P05186; purified TNAP, CDP-star luminescence, 1 M DEA, 30 min; hits give high values; 0 = EDTA background, 1 = DMSO-only activity; activation factor at 20 µM; 200,000 tested, under 10 active; AID 1136;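 active = activation factor at least 2 at 20 µM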
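Control set: EDTA negative control, DMSO positive control / Assay system: human TNAP / Quantity: TNAP 1/800 final / Evaluation: TNAP activation factor scaled between EDTA and DMSO control wells / Measured by: luminescent substrate turnover signal / Compound dosing: one dose, 20 µM / Times: 30 min enzyme reaction at room temperature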
ABCB6 inh 2: inhibitors of human ABC transporter ABCB6; AID 602162; 0.19% of 360,000 active; fluorescence ratio to DMSO, % at 10 µM; K562-ABCB6 porphyrin accumulation, flow cytometry, 1 h; hits give low values; Q9NP58;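 active = fluorescence ratio to DMSO below 75%, the collection mean minus 3 SD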;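 also: signal is porphyrin accumulated inside mitochondria; lower ratio means ABCB6 inhibition with less porphyrin fluorescence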
CHT PAM: allosteric activators of human choline transporter CHT. Q9GZV3. CHT-expressing cells, membrane potential dye, choline EC20; hits give high values; LV-AA mutant CHT in HEK293 cells. B-score at 10 µM. 0.49% of 310,000 active;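 active = initial fluorescence not abnormally high and integrated response B-score, plate-corrected, over 3 SD above library mean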
Target sequence (Q9GZV3 whole entry, looked up): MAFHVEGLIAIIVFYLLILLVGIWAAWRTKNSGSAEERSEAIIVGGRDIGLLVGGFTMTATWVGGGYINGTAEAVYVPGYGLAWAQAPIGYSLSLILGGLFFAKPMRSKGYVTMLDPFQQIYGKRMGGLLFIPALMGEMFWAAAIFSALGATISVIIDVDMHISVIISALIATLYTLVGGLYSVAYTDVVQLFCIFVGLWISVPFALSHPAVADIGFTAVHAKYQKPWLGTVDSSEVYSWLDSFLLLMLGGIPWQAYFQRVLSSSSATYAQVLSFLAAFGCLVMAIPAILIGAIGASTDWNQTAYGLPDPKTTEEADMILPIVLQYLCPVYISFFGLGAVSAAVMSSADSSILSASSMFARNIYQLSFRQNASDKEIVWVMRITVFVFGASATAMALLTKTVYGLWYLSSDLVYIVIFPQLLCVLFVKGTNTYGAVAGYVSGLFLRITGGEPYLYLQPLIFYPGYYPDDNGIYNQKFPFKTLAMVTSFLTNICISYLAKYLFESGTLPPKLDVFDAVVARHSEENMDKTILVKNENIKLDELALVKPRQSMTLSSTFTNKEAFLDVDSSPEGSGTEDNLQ
CHT inh: human CHT choline transport inhibition; Q9GZV3; B-score at 10 µM; AID 488975; CHT-expressing cells, membrane potential dye, choline response; hits give low values; 0.86% of 310,000 active;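 active = B-score over 3 SD under the library average, and starting fluorescence ratio not unusually high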;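 also: choline stimulus applied at its EC90 after an EC20 pre-addition; B-score computed on integrated fluorescence ratio after choline addition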
TNAP inh hiacc: blocks human TNAP under high phosphate acceptor concentration | P05186 | purified TNAP, CDP-star luminescence, 1 M DEA | inhibition, % at 20 µM | 0.03% of 200,000 active | AID 1135;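 active = over 50% inhibition of tissue-nonspecific alkaline phosphatase at 20 µM in the single-dose screen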
CHT inh conf: human CHT inhibition, confirmatory screen; 70% of 2,400 active; CHT-expressing cells, choline membrane potential dye; LV-to-AA substituted CHT, HEK293 cells; CHT activity remaining % of control (hits give low values), % at 10 µM; shares compounds with CHT inh; AID 493221;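 active = choline transporter activity left, mean of duplicates at 10 µM, below buffer-only control mean minus 3 SD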;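 also: depolarization triggered by choline at its EC90 following an EC20 pre-addition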
HEK293 CHT ctr: activity in parental HEK293 cells lacking CHT | membrane potential dye, choline response; active = decrease or increase beyond buffer ±3SD | membrane potential ratio readout (active if shifted either direction beyond buffer ±3SD; no single direction) at 10 µM | 4% of 2,400 active | AID 493222 | shares compounds with CHT inh;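 also: parental cells lack the transporter so any hit is non-specific; ratio is peak minus trough fluorescence over baseline after EC90 choline challenge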
A number is an active result; – = inactive; · = no result given. Rows were chosen to be rich in hits. Some 1.4% of all compounds tested hit in one or more screens of this group.

SMILES | TNAP inh no acc | TNAP act hi DEA | ABCB6 inh 2 | CHT PAM | CHT inh | TNAP inh hiacc | CHT inh conf | HEK293 CHT ctr
O=C(c1ccco1)N1CCN(c2nc(C3CC3)nc3sc4c(c23)CCCC4)CC1 | – | – | – | – | – | – | · | ·
CCOC(=O)c1ccc(NC(=O)N2CCN(c3cccc(OC)c3)CC2)cc1 | – | – | – | – | – | – | · | ·
COc1ccc(CN(Cc2nc3ccccc3c(=O)[nH]2)C(=O)NC2CCCCC2)cc1 | – | – | – | – | – | – | · | ·
Cc1cc(C)c2[nH]c(=O)c(C(c3nnnn3CC3CCCO3)N3CCC(C)CC3)cc2c1 (configuration not stated) | – | – | – | – | – | – | · | ·
C=CCn1c(SC2CCOC2=O)nc2sc(C)c(C)c2c1=O (configuration not stated) | – | – | – | – | – | – | · | ·
O=C(NCC1CCCO1)c1sc(=S)n2c1[nH]c(=O)c1ccc(C(=O)N3CCCCC3)cc12 (configuration not stated) | – | – | – | – | – | – | · | ·
Cc1ccc(C(=O)Oc2ccccc2C(=O)N2CCOCC2)cc1 | – | – | – | – | – | – | · | ·
COc1cc2c(cc1OC)C(c1c(Cl)cccc1Cl)=NCC2 | · | · | – | · | · | · | · | ·
COc1ccc(N(C)S(=O)(=O)c2cccc(C(=O)NC3CCCCCC3)c2)cc1 | – | – | – | – | – | – | · | ·
COC(=O)N/N=C/c1cc(C)n(-c2ccc(F)cc2)c1C | – | – | – | – | – | – | · | ·
O=C(N/N=C/C1CC=CCC1)c1cc(-c2cccnc2)nc2ccccc12 (configuration not stated) | – | – | – | – | -11 | – | 14% | –
O=C(NC(=S)NNC(=O)c1cccs1)c1ccc(Br)o1 | – | – | – | – | -7.5 | – | 43% | –
O=C(N/N=C/c1ccccc1OCC(=O)N1CCCC1)C(=O)Nc1ccccc1F | – | – | – | – | – | – | · | ·
N=c1c(C(=O)NC2CCCC2)cc2c(=O)n3ccccc3nc2n1Cc1ccccc1 | · | · | – | – | – | · | · | ·
COc1ccc(NC(=O)COC(=O)C2CC2)cc1S(=O)(=O)N1CCCCC1 | · | · | – | · | · | · | · | ·
CCc1cccc(OCC2Cn3c(nc4c3c(=O)[nH]c(=O)n4C)O2)c1 (configuration not stated) | · | · | – | – | – | · | · | ·
Cc1cccc(CC(=O)NCC2CCCCC2)c1 | · | · | – | – | – | · | · | ·
CC1(C)c2[nH]c3ccccc3c2C[C@@H]2C(=O)N(Cc3ccccc3)C(=O)N21 | · | · | – | – | -6.2 | · | 57% | –
C=CCn1c(SCc2cc(=O)n3ccsc3n2)nc2ccccc2c1=O | – | – | – | – | – | – | · | ·
O=C(C[n+]1cccc(Br)c1)c1ccc(-c2ccccc2)cc1 | · | · | – | – | -15 | · | -0.8% | –
COc1ccc(CC(=O)N(C)Cc2ccc(Cl)cc2)cc1S(=O)(=O)N1CCOCC1 | · | · | – | – | – | · | · | ·
Cc1cc(C)c(NS(=O)(=O)c2ccc3c(c2)NC(=O)CCS3)c(C)c1 | · | · | – | – | – | · | · | ·
COc1ccc(NS(=O)(=O)c2cccc(C(=O)NCCCN3CCOCC3)c2)cc1 | · | · | – | – | – | · | · | ·
C/C(Cl)=C\Cn1c(O)c(N=O)c2ccccc21 | – | – | – | – | -7.1 | – | 51% | –
Oc1c(Br)cc(Br)cc1C=Nc1ccc2c(c1)OCO2 | – | – | – | – | -6.35 | – | – | –
SMILES | TNAP inh no acc | TNAP act hi DEA | ABCB6 inh 2 | CHT PAM | CHT inh | TNAP inh hiacc | CHT inh conf | HEK293 CHT ctr
CN1CCCC(CC2Oc3ccccc3Sc3ccccc32)C1 (configuration not stated) | – | – | – | – | -5.2 | – | 14% | –
Oc1c(Br)cc(Br)cc1C=Nc1cccc2ncccc12 | · | · | – | – | -8.2 | · | 53% | –
Cc1ccc(C(=O)c2c3ccc(C(F)(F)F)cc3[n+]([O-])n2CCCN)cc1 | · | · | – | – | -5.9 | · | 40% | 2.6
CCOC(=O)c1nc(NNC(=O)c2ccc([N+](=O)[O-])cc2)sc1C | · | · | – | – | -9.9 | · | 54% | –
Cc1cc(SCc2cc(=O)n3ccsc3n2)nc2ccccc12 | – | – | – | – | -13 | – | -1.4% | –
COc1ccc(C(=O)c2c3ccc(C(F)(F)F)cc3[n+]([O-])n2CCCN)cc1 | · | · | – | – | -6.3 | · | 22% | –
CCOC(=O)N1CCC(NC(=O)C2CCCN(Cc3nc(-c4cccc(Cl)c4)oc3C)C2)CC1 (configuration not stated) | – | – | – | – | -6.4 | – | 51% | –
Cc1ccc(-c2cccc(CN3CCN(C(C)C)C(CCO)C3)c2)o1 (configuration not stated) | – | – | – | – | -5.3 | – | 37% | –
COc1ccc(C(=O)C[n+]2cccc(Br)c2)cc1 | · | · | – | – | -19 | · | -0.1% | –
CCOC(=O)C1=C[C@@H](C(C)(C)C)N(S(=O)(=O)c2ccccc2C)[C@H]1c1ccc(Cl)cc1 | · | · | – | · | · | · | · | ·
CCCCc1nnc(NC(=O)c2oc3ccccc3c2C)s1 | · | · | – | – | – | · | · | ·
Cc1c(NC(=S)NC(=O)c2ccc(COc3ccccc3)cc2)cccc1C(=O)O | · | · | – | – | -6.27 | · | – | –
CCC(COC)NCc1cn(-c2ccc(OC)cc2)nc1-c1cccc(F)c1 (configuration not stated) | – | – | – | – | – | – | · | ·
CCN1CCCC1CNC(=O)c1ccc2c(c1)N(Cc1cccc(Cl)c1)C(=O)c1ccccc1S2(=O)=O (configuration not stated) | · | · | – | – | -12 | · | 28% | –
O=C(COC(=O)/C=C/C(=O)OCC(=O)NC12CC3CC(CC(C3)C1)C2)NC12CC3CC(CC(C3)C1)C2 | – | – | – | – | – | – | · | ·
CC(C)c1ccc(CNC(=O)CCc2ccccc2)cc1 | – | – | – | – | – | – | · | ·
CC(/C=N/NC(=O)c1cc(-c2ccncc2)nc2ccccc12)=C\c1ccco1 | – | – | – | – | -7.5 | – | 40% | –
CC1CCCCC1NC(=O)Cn1nnc(-c2ccc(Cl)cc2)n1 (configuration not stated) | – | – | – | – | -6.3 | – | 66% | –
CC1CCCC(C)N1CCCNC(=O)CN1C(=O)c2cccnc2Oc2ccc(Cl)cc21 (configuration not stated) | · | · | – | – | -7.1 | · | 19% | –
Cc1c(C(=O)N(Cc2ccccc2)C(C)C)cnn1-c1ccccc1 | · | · | – | – | – | · | · | ·
COc1ccc(N=CC2=C(O)c3ccccc3C2=O)cc1 | – | – | – | – | – | – | · | ·
CN(C(=O)C1CCCN(c2ncnc3c2nc2n3CCCCC2)C1)c1cccc(Cl)c1 (configuration not stated) | · | · | – | – | – | · | · | ·
OCCOc1cccc(CN2CCC(CO)(CCOc3ccccc3)CC2)c1 | – | – | – | – | -10 | – | – | –
CCN1C[C@@H]2[C@@H]3C(=O)N(C)C(=O)[C@@H]3[C@](C)(C1=O)N2C(=O)c1ccc(F)cc1 | · | · | – | · | · | · | · | ·
CC(C)(C)n1ncc2c(=O)n(CC(=O)OCc3ccccc3)cnc21 | – | – | – | – | -6.7 | – | – | –
